Source: ChEMBL document CHEMBL1800036, “A novel HDAC inhibitor with a hydroxy-pyrimidine scaffold” (Bioorg Med Chem Lett, 2011)
Calls of active or inactive are those of the source. No cut-off for these calls is given here.

Tests used:
[1] = target: Histone deacetylase 1 (Homo sapiens, UniProt Q13547); test: Inhibition of recombinant HDAC1 assessed as inhibition of fluorogenic aminocoumarin release from substrate by trypsin-coupled biochemical assay
How it was run: (§1)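 Trypsin-coupled fluorogenic assay. Substrate is an acetylated lysine tripeptide amide-linked to aminocoumarin (AMC). HDAC deacetylation allows trypsin to release AMC, and the fluorescence increase is read. Compound was tested at various concentrations and normalized to a DMSO control. IC50 was derived by non-linear regression fit.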

[2] = target: T1, Histone deacetylase 2 (Homo sapiens, UniProt Q92769); test: Inhibition of recombinant HDAC2 assessed as inhibition of fluorogenic aminocoumarin release from substrate by trypsin-coupled biochemical assay
T1 sequence (Q92769 whole entry): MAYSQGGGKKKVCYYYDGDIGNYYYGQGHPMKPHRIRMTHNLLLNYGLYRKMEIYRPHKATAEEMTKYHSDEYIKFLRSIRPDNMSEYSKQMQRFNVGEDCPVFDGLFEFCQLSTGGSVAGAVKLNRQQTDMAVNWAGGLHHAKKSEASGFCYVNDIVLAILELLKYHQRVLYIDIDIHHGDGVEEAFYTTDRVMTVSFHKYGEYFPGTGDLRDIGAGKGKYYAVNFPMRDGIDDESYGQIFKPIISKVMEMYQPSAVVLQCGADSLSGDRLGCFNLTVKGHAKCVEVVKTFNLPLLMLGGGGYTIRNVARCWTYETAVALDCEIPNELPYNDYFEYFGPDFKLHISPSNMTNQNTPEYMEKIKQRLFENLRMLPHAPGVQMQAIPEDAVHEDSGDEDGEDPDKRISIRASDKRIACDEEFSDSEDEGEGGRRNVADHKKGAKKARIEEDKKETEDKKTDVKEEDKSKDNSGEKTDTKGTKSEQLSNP

[3] = target: Histone deacetylase 3 (Homo sapiens, UniProt O15379); test: Inhibition of recombinant HDAC3 assessed as inhibition of fluorogenic aminocoumarin release from substrate by trypsin-coupled biochemical assay; how it was run: as §1
Histone deacetylase 3, sequence (O15379 whole entry): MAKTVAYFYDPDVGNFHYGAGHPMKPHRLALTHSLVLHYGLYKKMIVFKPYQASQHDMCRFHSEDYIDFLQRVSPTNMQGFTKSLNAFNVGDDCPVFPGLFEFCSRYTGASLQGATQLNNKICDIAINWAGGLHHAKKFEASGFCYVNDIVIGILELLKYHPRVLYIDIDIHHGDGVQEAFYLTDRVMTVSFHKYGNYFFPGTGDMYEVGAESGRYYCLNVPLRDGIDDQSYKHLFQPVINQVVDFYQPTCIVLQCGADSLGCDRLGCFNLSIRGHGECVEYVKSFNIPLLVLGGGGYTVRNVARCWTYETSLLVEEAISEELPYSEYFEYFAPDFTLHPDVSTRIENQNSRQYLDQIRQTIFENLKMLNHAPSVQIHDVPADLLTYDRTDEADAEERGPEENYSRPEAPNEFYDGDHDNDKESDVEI

[4] = target: Histone deacetylase 4 (Homo sapiens, UniProt P56524); test: Inhibition of recombinant HDAC4 assessed as inhibition of fluorogenic aminocoumarin release from substrate by trypsin-coupled biochemical assay; how it was run: as §1
Histone deacetylase 4, sequence (P56524 whole entry): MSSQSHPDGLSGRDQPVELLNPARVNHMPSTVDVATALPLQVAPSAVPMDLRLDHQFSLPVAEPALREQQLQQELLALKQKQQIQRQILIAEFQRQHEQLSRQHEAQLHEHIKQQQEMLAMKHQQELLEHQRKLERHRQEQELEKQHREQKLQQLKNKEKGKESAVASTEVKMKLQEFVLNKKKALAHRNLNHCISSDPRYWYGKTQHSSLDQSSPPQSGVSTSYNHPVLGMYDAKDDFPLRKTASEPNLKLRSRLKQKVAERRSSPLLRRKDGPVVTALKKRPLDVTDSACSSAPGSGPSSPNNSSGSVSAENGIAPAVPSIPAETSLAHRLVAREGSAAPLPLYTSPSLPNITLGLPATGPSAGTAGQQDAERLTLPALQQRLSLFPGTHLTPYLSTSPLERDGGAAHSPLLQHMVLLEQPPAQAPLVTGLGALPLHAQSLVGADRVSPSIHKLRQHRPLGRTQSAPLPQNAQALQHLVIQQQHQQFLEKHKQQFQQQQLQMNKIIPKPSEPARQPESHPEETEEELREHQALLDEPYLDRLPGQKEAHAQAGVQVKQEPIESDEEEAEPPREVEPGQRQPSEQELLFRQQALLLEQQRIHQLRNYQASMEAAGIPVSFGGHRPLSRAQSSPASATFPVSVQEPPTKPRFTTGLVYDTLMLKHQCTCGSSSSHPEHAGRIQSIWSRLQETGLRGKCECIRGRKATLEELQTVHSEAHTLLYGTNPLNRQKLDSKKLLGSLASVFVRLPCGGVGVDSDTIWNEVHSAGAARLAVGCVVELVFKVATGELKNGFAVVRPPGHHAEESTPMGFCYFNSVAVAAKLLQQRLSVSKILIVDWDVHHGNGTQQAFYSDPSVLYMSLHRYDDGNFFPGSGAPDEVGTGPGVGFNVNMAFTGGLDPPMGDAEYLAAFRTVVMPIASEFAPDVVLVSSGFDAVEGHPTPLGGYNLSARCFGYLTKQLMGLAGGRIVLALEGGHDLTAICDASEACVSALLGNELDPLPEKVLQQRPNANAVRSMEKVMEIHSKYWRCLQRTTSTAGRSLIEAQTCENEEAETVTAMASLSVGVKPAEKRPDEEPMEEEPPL

[5] = target: Histone deacetylase 5 (Homo sapiens, UniProt Q9UQL6); test: Inhibition of recombinant HDAC5 assessed as inhibition of fluorogenic aminocoumarin release from substrate by trypsin-coupled biochemical assay; how it was run: as §1
Histone deacetylase 5, sequence (Q9UQL6 whole entry): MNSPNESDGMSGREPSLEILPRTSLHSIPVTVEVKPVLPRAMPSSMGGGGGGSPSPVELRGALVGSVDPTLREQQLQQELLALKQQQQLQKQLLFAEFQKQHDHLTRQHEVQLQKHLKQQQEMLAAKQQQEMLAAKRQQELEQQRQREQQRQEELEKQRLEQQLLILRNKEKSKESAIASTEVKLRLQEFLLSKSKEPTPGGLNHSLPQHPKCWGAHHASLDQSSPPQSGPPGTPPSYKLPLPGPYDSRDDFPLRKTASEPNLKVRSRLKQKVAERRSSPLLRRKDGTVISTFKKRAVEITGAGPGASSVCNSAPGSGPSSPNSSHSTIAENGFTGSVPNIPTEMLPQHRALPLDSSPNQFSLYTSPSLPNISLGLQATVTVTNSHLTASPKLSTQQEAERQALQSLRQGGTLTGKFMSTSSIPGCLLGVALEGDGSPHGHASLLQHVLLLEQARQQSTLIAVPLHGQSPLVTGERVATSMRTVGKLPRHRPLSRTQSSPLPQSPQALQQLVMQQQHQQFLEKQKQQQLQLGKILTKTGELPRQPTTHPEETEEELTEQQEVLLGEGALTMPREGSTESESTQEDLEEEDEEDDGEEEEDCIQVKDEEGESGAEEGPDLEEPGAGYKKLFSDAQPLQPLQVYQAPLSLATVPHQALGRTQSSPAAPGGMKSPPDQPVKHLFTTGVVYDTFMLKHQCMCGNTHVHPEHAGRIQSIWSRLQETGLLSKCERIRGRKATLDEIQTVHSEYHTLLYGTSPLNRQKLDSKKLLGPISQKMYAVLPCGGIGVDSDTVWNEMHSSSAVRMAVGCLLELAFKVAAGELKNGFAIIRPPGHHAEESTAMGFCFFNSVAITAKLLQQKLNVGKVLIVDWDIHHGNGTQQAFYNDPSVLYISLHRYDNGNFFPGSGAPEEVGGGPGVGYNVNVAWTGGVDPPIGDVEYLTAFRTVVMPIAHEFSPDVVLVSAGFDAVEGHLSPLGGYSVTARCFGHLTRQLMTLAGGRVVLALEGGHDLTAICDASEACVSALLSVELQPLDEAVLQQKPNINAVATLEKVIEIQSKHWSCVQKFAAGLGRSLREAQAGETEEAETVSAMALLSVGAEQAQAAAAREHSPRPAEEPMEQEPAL

[6] = target: T2, Protein deacetylase HDAC6 (Homo sapiens, UniProt Q9UBN7); test: Inhibition of recombinant HDAC6 assessed as inhibition of fluorogenic aminocoumarin release from substrate by trypsin-coupled biochemical assay; how it was run: as §1
T2 sequence (Q9UBN7 whole entry): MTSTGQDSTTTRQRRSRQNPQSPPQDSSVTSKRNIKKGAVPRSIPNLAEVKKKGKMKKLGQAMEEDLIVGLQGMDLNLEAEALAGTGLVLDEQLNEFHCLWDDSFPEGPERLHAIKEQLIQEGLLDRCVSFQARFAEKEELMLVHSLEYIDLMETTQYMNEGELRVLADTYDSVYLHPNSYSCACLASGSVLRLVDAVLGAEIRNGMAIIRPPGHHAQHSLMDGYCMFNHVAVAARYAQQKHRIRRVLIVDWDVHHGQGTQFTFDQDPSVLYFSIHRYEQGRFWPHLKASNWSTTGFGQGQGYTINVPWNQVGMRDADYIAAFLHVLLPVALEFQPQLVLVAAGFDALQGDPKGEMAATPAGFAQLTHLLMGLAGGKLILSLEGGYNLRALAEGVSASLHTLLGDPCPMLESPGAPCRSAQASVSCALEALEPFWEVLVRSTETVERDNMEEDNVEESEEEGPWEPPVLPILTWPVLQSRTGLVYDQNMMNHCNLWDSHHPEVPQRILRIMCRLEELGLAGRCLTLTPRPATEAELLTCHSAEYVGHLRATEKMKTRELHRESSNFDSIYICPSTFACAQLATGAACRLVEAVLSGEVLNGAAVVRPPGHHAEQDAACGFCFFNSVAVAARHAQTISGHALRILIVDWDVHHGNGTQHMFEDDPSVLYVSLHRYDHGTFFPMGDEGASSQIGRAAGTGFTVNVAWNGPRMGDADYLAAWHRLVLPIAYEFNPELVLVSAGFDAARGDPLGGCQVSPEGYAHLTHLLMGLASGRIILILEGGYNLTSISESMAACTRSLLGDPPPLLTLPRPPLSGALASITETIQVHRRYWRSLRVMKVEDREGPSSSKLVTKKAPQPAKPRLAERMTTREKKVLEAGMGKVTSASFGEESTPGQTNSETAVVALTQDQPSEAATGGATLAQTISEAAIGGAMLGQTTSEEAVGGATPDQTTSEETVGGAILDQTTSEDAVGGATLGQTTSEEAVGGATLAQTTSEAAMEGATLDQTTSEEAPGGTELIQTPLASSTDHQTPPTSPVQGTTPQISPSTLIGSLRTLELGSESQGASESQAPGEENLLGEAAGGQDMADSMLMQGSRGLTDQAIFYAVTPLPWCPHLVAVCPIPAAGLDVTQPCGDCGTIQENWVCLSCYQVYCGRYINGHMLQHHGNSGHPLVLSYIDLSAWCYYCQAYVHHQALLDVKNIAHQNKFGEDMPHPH

[7] = target: T3, Histone deacetylase 8 (Homo sapiens, UniProt Q9BY41); test: Inhibition of recombinant HDAC8 assessed as inhibition of fluorogenic aminocoumarin release from substrate by trypsin-coupled biochemical assay; how it was run: as §1
T3 sequence (Q9BY41 whole entry): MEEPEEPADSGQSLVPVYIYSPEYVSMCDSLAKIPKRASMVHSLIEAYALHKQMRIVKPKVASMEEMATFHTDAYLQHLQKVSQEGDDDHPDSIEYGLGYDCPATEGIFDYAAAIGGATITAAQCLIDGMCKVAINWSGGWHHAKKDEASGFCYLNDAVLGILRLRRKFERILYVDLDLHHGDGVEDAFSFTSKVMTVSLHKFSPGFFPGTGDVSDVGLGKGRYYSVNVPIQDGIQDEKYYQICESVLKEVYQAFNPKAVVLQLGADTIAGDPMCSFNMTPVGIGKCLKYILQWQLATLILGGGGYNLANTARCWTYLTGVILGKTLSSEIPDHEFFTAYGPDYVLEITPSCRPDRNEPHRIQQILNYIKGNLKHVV

[8] = target: Histone deacetylase 9 (Homo sapiens, UniProt Q9UKV0); test: Inhibition of recombinant HDAC9 assessed as inhibition of fluorogenic aminocoumarin release from substrate by trypsin-coupled biochemical assay; how it was run: as §1
Histone deacetylase 9, sequence (Q9UKV0 whole entry): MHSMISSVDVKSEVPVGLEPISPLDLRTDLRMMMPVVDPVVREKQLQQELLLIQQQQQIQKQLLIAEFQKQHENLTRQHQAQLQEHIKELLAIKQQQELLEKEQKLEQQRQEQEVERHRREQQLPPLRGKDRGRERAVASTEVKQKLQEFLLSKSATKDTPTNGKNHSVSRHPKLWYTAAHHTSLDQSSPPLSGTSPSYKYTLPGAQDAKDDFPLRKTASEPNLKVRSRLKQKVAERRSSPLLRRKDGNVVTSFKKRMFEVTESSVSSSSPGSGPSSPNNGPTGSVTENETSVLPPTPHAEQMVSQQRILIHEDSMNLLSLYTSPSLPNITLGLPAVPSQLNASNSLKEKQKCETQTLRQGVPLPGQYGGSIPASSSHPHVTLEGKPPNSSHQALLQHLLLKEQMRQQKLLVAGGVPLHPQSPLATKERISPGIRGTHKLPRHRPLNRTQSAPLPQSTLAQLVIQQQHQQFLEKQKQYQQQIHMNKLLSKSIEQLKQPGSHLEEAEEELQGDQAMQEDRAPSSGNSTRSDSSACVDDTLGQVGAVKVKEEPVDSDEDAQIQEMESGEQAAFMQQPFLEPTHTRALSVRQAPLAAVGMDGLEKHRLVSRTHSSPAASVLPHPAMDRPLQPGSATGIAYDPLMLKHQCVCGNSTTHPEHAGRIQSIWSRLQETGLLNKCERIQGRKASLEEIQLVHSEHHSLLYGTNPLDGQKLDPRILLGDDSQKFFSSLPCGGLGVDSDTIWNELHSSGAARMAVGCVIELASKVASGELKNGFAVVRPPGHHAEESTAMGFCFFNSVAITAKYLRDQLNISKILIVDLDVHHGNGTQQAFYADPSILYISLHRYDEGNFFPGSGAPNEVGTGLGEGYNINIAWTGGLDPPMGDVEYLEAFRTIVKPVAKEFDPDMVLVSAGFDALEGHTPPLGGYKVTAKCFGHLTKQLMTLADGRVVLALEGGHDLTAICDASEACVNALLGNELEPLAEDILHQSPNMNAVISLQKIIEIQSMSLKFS

[9] = target: T1, Histone deacetylase 2; test: Competitive inhibition of HDAC2 active site at 1 to 100 uM by Lineweaver-Burk plot
How it was run: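 Lysine-deacetylation inhibition mode on HDAC2. Several inhibitor concentrations were tested with substrate at 10 times above and below the HDAC2 Km. The trypsin-coupled AMC fluorescence read-out was analysed by Lineweaver-Burk plot.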

[10] = target: T4, Histone deacetylase 7 (Homo sapiens, UniProt Q8WUI4); test: Inhibition of recombinant HDAC7 assessed as inhibition of fluorogenic aminocoumarin release from substrate by trypsin-coupled biochemical assay
T4 sequence (Q8WUI4 whole entry): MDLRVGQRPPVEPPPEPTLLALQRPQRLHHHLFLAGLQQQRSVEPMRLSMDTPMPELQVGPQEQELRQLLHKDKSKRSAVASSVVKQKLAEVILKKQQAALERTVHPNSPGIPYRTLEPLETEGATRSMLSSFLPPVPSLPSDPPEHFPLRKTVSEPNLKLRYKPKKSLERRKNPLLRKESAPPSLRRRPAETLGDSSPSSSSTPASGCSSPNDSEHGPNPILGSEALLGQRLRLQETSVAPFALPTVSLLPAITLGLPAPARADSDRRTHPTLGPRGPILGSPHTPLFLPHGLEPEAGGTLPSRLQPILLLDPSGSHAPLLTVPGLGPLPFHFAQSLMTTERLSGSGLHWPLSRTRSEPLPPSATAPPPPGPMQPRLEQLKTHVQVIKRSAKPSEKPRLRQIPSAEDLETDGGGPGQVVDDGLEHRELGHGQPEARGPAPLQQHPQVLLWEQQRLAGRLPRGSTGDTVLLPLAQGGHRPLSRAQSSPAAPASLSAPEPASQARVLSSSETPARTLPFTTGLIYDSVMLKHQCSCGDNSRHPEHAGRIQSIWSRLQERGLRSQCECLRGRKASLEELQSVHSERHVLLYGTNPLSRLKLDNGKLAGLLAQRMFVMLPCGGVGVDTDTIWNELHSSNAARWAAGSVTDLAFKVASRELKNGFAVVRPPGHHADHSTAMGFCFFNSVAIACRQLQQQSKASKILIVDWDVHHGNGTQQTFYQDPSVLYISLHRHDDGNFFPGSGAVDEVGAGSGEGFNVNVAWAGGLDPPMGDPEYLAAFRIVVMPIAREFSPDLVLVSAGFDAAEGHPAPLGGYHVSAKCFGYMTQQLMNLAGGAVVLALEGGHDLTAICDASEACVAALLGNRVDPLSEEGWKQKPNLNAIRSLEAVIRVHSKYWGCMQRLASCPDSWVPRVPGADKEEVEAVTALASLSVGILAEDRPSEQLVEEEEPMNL

Histone deacetylase 1, sequence (Q13547 whole entry): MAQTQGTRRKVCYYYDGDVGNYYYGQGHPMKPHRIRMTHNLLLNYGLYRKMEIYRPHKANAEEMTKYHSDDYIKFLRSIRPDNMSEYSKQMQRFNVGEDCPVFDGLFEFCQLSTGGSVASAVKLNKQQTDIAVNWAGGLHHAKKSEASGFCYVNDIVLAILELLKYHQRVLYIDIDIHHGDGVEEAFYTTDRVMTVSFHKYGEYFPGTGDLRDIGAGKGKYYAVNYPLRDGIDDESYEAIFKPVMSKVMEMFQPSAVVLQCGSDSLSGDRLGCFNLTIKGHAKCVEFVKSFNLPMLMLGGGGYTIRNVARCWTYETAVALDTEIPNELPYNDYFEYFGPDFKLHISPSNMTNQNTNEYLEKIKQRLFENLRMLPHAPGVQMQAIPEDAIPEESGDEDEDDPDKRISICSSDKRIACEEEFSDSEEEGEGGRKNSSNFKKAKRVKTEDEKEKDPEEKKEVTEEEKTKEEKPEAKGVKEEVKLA

IC50 [1] [µM] | IC50 [2] [µM] | IC50 [3] [µM] | IC50 [4] [µM] | IC50 [5] [µM] | IC50 [6] [µM] | IC50 [7] [µM] | IC50 [8] [µM] | inhibition [9] | IC50 [10] [µM] | Compound
16.4 | 18.9 | 15.2 | 32.5 | 27.9 | 11.2 | 23.9 | 74.1 | Active | – | CC(=O)Nc1ccc(C(=O)CSc2nc(C)cc(O)n2)cc1
> 100 | > 100 | > 100 | > 100 | > 100 | > 100 | > 100 | > 100 | – | > 100 | Cc1cc(O)nc(SCC(=O)NCCc2ccccc2)n1
> 100 | > 100 | > 100 | > 100 | > 100 | > 100 | > 100 | > 100 | – | > 100 | Cc1cc(=O)[nH]c(SCC(=O)NCCCCc2ccccc2)n1
> 100 | > 100 | > 100 | > 100 | > 100 | > 100 | > 100 | > 100 | – | > 100 | Cc1cc(=O)[nH]c(SCC(=O)c2ccc3c(c2)OCCO3)n1
77.2 | 69.3 | 40 | > 100 | 48.6 | 7.2 | > 100 | > 100 | – | > 100 | CCOC(=O)CC(=O)CSc1nc(C)cc(O)n1
> 100 | > 100 | > 100 | > 100 | > 100 | > 100 | > 100 | > 100 | – | > 100 | Cc1cc(=O)[nH]c(SCC(=O)NCCCCCCc2ccccc2)n1
> 100 | > 100 | > 100 | > 100 | > 100 | 24.8 | > 100 | > 100 | – | > 100 | Cc1cc(O)nc(SCC(=O)c2cccs2)n1
